From ChEMBL document CHEMBL1649081, “Arylpiperazines for management of benign prostatic hyperplasia: design, synthesis, quantitative structure-activity relationships, and pharmacokinetic studies” (J Med Chem, 2011)
Several values for one entry are separate records, joined by “and”; a condition that tells them apart may be missing. Equal values may be shown once. Activity calls are given as the source filed them. The calls are words filed in the database; no cut-off is given here.

Experiments:
[1] = (§1) […] in Sprague-Dawley rat model […] assessed as reduction in prostate weight at 10 mg/k, po administered daily for 21 days measured after 24 hrs post last dose; type: functional
Method in brief: (§2)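 Adult mature Sprague-Dawley rats (n = 5) received an oral 10.0 mg/kg dose as a water/gum acacia suspension daily for 21 days. Controls received vehicle, and a reference antiandrogen served as positive control. At autopsy 24 h after the last dose, prostates were dissected and weighed.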

Cancer cell lines = assay: as §1; type: functional; method in brief: as §2
[2] = target: Estrogen receptor beta (Homo sapiens) (UniProt Q92731); assay: Induction of ERbeta in human LNCAP cells at 10 umol relative to control; type: cell-based
Method in brief: (§3)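 LNCaP cells were grown in RPMI-1640 with 10% FCS, penicillin and streptomycin on gelatin-coated plates to 80% confluence, then treated at 10.0 μmol for 24 h, with flutamide as comparator. Total RNA was extracted with Trireagent, and ER-α/ER-β mRNA was measured by real-time PCR. Results are fold change versus control, mean ± SE of three values.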

[3] = target: T1, Estrogen receptor (Homo sapiens) (UniProt P03372); assay: Induction of ERalpha in human LNCAP cells at 10 umol relative to control; type: cell-based; method in brief: as §3
T1 sequence (whole entry): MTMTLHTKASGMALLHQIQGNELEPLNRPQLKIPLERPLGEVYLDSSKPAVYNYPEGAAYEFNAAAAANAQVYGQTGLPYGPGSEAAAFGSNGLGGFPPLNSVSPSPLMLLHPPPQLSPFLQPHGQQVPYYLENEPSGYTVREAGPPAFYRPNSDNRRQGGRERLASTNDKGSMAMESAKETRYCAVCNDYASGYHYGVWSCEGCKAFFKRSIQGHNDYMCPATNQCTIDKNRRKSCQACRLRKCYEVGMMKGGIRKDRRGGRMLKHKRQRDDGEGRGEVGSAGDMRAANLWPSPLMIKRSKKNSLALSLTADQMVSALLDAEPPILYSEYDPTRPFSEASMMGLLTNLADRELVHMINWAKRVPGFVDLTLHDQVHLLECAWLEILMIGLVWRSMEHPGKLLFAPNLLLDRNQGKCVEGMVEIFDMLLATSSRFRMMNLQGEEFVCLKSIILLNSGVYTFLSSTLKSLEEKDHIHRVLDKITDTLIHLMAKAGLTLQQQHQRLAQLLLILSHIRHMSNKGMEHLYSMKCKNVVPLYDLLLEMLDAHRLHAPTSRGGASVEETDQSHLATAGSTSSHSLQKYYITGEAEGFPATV

LNCaP [4] = assay: Anticancer activity against human LNCAP cells assessed as change in PSA gene expression at 10 umol after 48 hrs by RT-PCR analysis; type: functional
Method in brief: (§4)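 LNCaP cells (androgen-dependent human prostate cancer) were grown in RPMI-1640 with 10% FCS, 100 units/mL penicillin G and 100 μg/mL streptomycin on gelatin-coated plates. They were treated at 10 μmol for 48 h, with flutamide as positive control. PSA is reported as fold change relative to untreated control.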

LNCaP [5] = assay: Anticancer activity against human LNCAP cells assessed as change in PSA gene expression at 10 umol after 48 hrs by RT-PCR analysis relative to control; type: functional; method in brief: as §4
[6] = Cmax in Sprague-Dawley rat prostate gland at 10 mg/kg, po administered as single dose after 1 hr; type: ADME, organism-based; design: dose 10 mg/kg, route oral
Method in brief: (§5)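 Male Sprague-Dawley rats were fasted overnight (12-16 h) and given a single oral 10 mg/kg dose, n = 3 per time point. Animals were killed at intervals up to 24 h and serum, prostate and hypothalamus collected; hypothalamus was pooled from three rats. Analysis was by HPLC (0.01 M sodium acetate pH 6.0/acetonitrile 30:70; LLOQ 10 ng/mL), with noncompartmental parameters.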

[7] = Tmax in Sprague-Dawley rat prostate gland at 10 mg/kg, po administered as single dose after 1 hr; type: ADME, organism-based; design: dose 10 mg/kg, route oral; method in brief: as §5
[8] = Ratio of drug level in hypothalamus to prostate in Sprague-Dawley rat at 10 mg/kg, po administered as single dos; type: ADME, organism-based; design: dose 10 mg/kg, route oral; conditions: in vivo; method in brief: as §5
[9] = Tmax in Sprague-Dawley rat serum at 10 mg/kg, po administered as single dose after 2 hrs; type: ADME, organism-based; design: dose 10 mg/kg, route oral; method in brief: as §5
[10] = Cmax in Sprague-Dawley rat prostate gland at 10 mg/kg, po administered as single dose after 2 hrs; type: ADME, organism-based; design: dose 10 mg/kg, route oral; method in brief: as §5
[11] = Ratio of drug level in serum to prostate in Sprague-Dawley rat at 10 mg/kg, po administered as single dos; type: ADME, organism-based, Prostate gland; design: dose 10 mg/kg, route oral; conditions: in vivo; method in brief: as §5
[12] = Cmax in Sprague-Dawley rat hypothalamus at 10 mg/kg, po administered as single dose after 1 hr; type: ADME, organism-based; design: dose 10 mg/kg, route oral; method in brief: as §5
[13] = Tmax in Sprague-Dawley rat hypothalamus at 10 mg/kg, po administered as single dose after 1 hr; type: ADME, organism-based; design: dose 10 mg/kg, route oral; method in brief: as §5
Serum [14] = assay: Clearance in Sprague-Dawley rat serum at 10 mg/kg, po administered as single dose; type: ADME, organism-based; design: dose 10 mg/kg, route oral; conditions: in vivo; method in brief: as §5
[15] = Tmax in Sprague-Dawley rat hypothalamus at 10 mg/kg, po administered as single dose after 2 hrs; type: ADME, organism-based; design: dose 10 mg/kg, route oral; method in brief: as §5
[16] = Mean residence time in Sprague-Dawley rat hypothalamus at 10 mg/kg, po administered as single dose; type: ADME, organism-based; design: dose 10 mg/kg, route oral; method in brief: as §5
Serum [17] = assay: AUC (0 to t) in Sprague-Dawley rat serum at 10 mg/kg, po administered as single dose; type: ADME, organism-based; design: dose 10 mg/kg, route oral; conditions: in vivo; method in brief: as §5
[18] = target: Estrogen receptor beta (Homo sapiens) (UniProt Q92731); assay: Induction of ERbeta in human prostate cells at 10 umol relative to control; type: cell-based
Method in brief: (§6)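 ER-α and ER-β mRNA were measured by real-time PCR in two cell types: primary BPH-derived human stromal cells (passages 4-6; DMEM/Ham's F-12, 10% FCS) and LNCaP cells (RPMI-1640, 10% FCS, gelatin-coated). Cells at 80% confluence were treated with 10.0 μmol for 24 h, then total RNA was extracted. Results are fold change versus control, mean ± SE of three values.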

[19] = Cmax in Sprague-Dawley rat hypothalamus at 10 mg/kg, po administered as single dose after 2 hrs; type: ADME, organism-based; design: dose 10 mg/kg, route oral; method in brief: as §5
[20] = Cmax in Sprague-Dawley rat serum at 10 mg/kg, po administered as single dose after 2 hrs; type: ADME, organism-based; design: dose 10 mg/kg, route oral; method in brief: as §5
[21] = Mean residence time in Sprague-Dawley rat prostate gland at 10 mg/kg, po administered as single dose; type: ADME, organism-based; design: dose 10 mg/kg, route oral; method in brief: as §5
[22] = target: T1, Estrogen receptor (Homo sapiens); assay: Induction of ERalpha in human prostate cells at 10 umol relative to control; type: cell-based; method in brief: as §6
[23] = AUC (0 to t) in Sprague-Dawley rat prostate gland at 10 mg/kg, po administered as single dose; type: ADME, organism-based; design: dose 10 mg/kg, route oral; conditions: in vivo; method in brief: as §5
Hypothalamus = assay: AUC (0 to t) in Sprague-Dawley rat hypothalamus at 10 mg/kg, po administered as single dose; type: ADME, organism-based; design: dose 10 mg/kg, route oral; conditions: in vivo; method in brief: as §5
[24] = Mean residence time in Sprague-Dawley rat serum at 10 mg/kg, po administered as single dose; type: ADME, organism-based; design: dose 10 mg/kg, route oral; method in brief: as §5
[25] = Tmax in Sprague-Dawley rat serum at 10 mg/kg, po administered as single dose after 1 hr; type: ADME, organism-based; design: dose 10 mg/kg, route oral; method in brief: as §5
[26] = Tmax in Sprague-Dawley rat prostate gland at 10 mg/kg, po administered as single dose after 2 hrs; type: ADME, organism-based; design: dose 10 mg/kg, route oral; method in brief: as §5
[27] = Cmax in Sprague-Dawley rat serum at 10 mg/kg, po administered as single dose after 1 hr; type: ADME, organism-based; design: dose 10 mg/kg, route oral; method in brief: as §5

Chain of Estrogen receptor beta (Homo sapiens) (Q92731 whole entry): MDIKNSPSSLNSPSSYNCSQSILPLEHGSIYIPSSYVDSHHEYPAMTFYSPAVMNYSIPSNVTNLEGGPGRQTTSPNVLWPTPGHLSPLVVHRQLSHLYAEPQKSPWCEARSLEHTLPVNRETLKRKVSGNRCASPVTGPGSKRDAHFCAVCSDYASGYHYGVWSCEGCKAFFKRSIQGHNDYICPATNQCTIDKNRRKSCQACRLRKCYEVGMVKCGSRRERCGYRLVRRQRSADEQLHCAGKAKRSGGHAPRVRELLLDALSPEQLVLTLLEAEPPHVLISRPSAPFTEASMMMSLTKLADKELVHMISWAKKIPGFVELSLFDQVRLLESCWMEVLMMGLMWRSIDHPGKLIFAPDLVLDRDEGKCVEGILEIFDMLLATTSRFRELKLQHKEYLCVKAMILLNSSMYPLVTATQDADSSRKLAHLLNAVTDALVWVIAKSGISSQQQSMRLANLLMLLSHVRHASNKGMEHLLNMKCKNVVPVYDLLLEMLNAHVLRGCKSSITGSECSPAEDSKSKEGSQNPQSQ

SMILES: O=[N+]([O-])c1ccc(N2CCN(c3ccccn3)CC2)cc1
- inhibition (INH) [1]: 15% and 24%

SMILES: O=[N+]([O-])c1ccccc1N1CCN(c2cccc(Cl)c2)CC1
- Activity (Cancer cell lines): inactive

SMILES: O=C(c1ccc(C(F)(F)F)cc1)N1CCN(c2cccc(Cl)c2)CC1
- inhibition (INH) [1]: 10%

SMILES: O=C(c1ccc(C(F)(F)F)cc1)N1CCN(c2cccc(C(F)(F)F)c2)CC1
- inhibition (INH) [1]: 15%

SMILES: O=[N+]([O-])c1cc(C(F)(F)F)ccc1N1CCN(c2cccc(C(F)(F)F)c2)CC1
- inhibition (INH) [1]: 15% and 24%

SMILES: O=[N+]([O-])c1ccc(CN2CCN(c3cccc(Cl)c3)CC2)cc1
- inhibition (INH) [1]: 15%

SMILES: O=[N+]([O-])c1cc(C(F)(F)F)ccc1N1CCN(c2ccc(F)cc2)CC1
- inhibition (INH) [1]: 15%

SMILES: O=C(c1ccccc1[N+](=O)[O-])N1CCN(c2cccc(C(F)(F)F)c2)CC1
- inhibition (INH) [1]: 15%

SMILES: O=[N+]([O-])c1ccc(CN2CCN(c3ncccn3)CC2)cc1
- inhibition (INH) [1]: 15% and 24%

SMILES: CC(C)C(=O)Nc1ccc([N+](=O)[O-])c(C(F)(F)F)c1 [FLUTAMIDE]
- fold change (FC) [2]: 14
- fold change (FC) [3]: 11
- inhibition (INH) (LNCaP [4]): 99%
- fold change (FC) (LNCaP [5]): 0.01

SMILES: O=[N+]([O-])c1ccccc1N1CCN(c2cccc(C(F)(F)F)c2)CC1
- Activity (Cancer cell lines): inactive

SMILES: O=[N+]([O-])c1cc(C(F)(F)F)ccc1N1CCN(c2ncccn2)CC1
- inhibition (INH) [1]: 15% and 24%

SMILES: O=[N+]([O-])c1ccc(N2CCN(c3ccccn3)CC2)c(C(F)(F)F)c1
- inhibition (INH) [1]: 15% and 24%

SMILES: O=[N+]([O-])c1ccc(CN2CCN(c3cccc(C(F)(F)F)c3)CC2)cc1
- inhibition (INH) [1]: 15%

SMILES: O=[N+]([O-])c1ccc(N2CCN(c3cccc(Cl)c3)CC2)c(C(F)(F)F)c1
- inhibition (INH) [1]: 15% and 24%

SMILES: O=C(c1ccccc1[N+](=O)[O-])N1CCN(c2ccccn2)CC1
- inhibition (INH) [1]: 15%

SMILES: O=C(c1ccccc1)N1CCN(c2ccccn2)CC1
- inhibition (INH) [1]: 10%

SMILES: O=[N+]([O-])c1ccc(N2CCN(c3ccc(F)cc3)CC2)c(C(F)(F)F)c1
- inhibition (INH) [1]: 15% and 24%

SMILES: O=C(c1ccccc1)N1CCN(c2cccc(Cl)c2)CC1
- inhibition (INH) [1]: 10%

SMILES: O=C(c1ccccc1)N1CCN(c2cccc(C(F)(F)F)c2)CC1
- inhibition (INH) [1]: 15%

SMILES: O=[N+]([O-])c1ccc(N2CCN(c3cccc(C(F)(F)F)c3)CC2)c(C(F)(F)F)c1
- fold change (FC) [2]: 16
- Cmax [6]: 442 ng/g
- Tmax [7]: 1.5 h
- Ratio [8]: 0.35
- Tmax [9]: 2 h
- fold change (FC) [3]: 11
- Cmax [10]: 365 ng/g
- Ratio [11]: 0.13
- Cmax [12]: 99.5 ng/g
- Tmax [13]: 1 h
- CL (Serum [14]): 0.17 mL/min/kg
- inhibition (INH) (LNCaP [4]): 90%
- Tmax [15]: 2 h
- MRT [16]: 11.6 h
- AUC (Serum [17]): 712 ng·h/mL
- fold change (FC) [18]: 6
- Cmax [19]: 124 ng/g
- Cmax [20]: 139 ng/mL
- inhibition (INH) [1]: 15% and 24%
- MRT [21]: 11 h
- fold change (FC) [22]: 3
- fold change (FC) (LNCaP [5]): 0.106
- AUC [23]: 5650 ng·h/g
- AUC (Hypothalamus): 2000 ng·h/g
- MRT [24]: 6.97 h
- Tmax [25]: 0.5 h
- Tmax [26]: 6 h
- Cmax [27]: 106 ng/mL

SMILES: O=[N+]([O-])c1ccc(N2CCN(c3ncccn3)CC2)c(C(F)(F)F)c1
- inhibition (INH) [1]: 15% and 24%

SMILES: O=[N+]([O-])c1cc(C(F)(F)F)ccc1N1CCN(c2cccc(Cl)c2)CC1
- inhibition (INH) [1]: 15%

SMILES: O=C(c1ccccc1)N1CCN(c2ncccn2)CC1
- inhibition (INH) [1]: 10%

SMILES: O=[N+]([O-])c1cc(C(F)(F)F)ccc1N1CCN(c2ccccn2)CC1
- inhibition (INH) [1]: 15%

SMILES: O=[N+]([O-])c1ccc(CN2CCN(c3ccccn3)CC2)cc1
- inhibition (INH) [1]: 15%

SMILES: O=[N+]([O-])c1ccccc1N1CCN(c2ccccn2)CC1
- inhibition (INH) [1]: 15%

SMILES: O=C(c1ccc(C(F)(F)F)cc1)N1CCN(c2ccccn2)CC1
- inhibition (INH) [1]: 15%
